# RGS4 block – RGS4 inhibitors, primary screen, cell-based, HEK293 M3R inducible RGS4, calcium flux; Fluo-4 calcium flux; hits give high values; triggered by carbachol at its EC20; B-score at 10 µM; 310,000 compounds, 0.45% hits; AID 463165, 2010;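 active means B-score, a plate-corrected calcium signal, over three deviations above library mean, with baseline fluorescence within five deviations of library mean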;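 further: RGS4 expression induced by doxycycline in cells with stable M3 receptor; B-score is computed from the integrated fluorescence ratio over baseline after carbachol; higher B-score means a larger calcium signal and so more RGS4 inhibition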
# Target sequence (P49798 whole entry, looked up): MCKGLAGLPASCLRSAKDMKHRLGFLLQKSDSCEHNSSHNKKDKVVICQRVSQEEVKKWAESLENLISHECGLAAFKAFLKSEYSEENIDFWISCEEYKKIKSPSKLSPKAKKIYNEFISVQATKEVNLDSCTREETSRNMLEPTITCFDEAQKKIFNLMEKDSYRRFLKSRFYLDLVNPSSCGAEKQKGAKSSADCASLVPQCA
# MrgX1 agonist – agonists of human MrgX1 receptor, primary screen, HEK293 cells, Fluo-4 calcium flux | Mas-related G-protein coupled receptor member X1 (Homo sapiens), Q96LB2 | Fluo-4 calcium fluorescence, agonist mode; hits give high values | B-score at 10 µM | 310,000 compounds, 0.44% hits;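 active means calcium response B-score plate-corrected fluorescence ratio at least 3 library SD, with starting fluorescence B-score inside 5 SD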
#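 Material: HEK293 cells stably expressing human MrgX1 receptor | Quantity: 15,000 cells per well | Times: Cells plated overnight, dye loaded 0.5 h 37 °C, 0.5 h room temperature | Measured by: Kinetic Fluo-4 NW fluorescence of intracellular calcium | Control set: Positive and negative controls per plate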
# MrgX1 allo act – positive allosteric modulators of MrgX1, primary screen, HEK293 cells, Fluo-4 calcium flux; FDSS; hits give high values; B-score at 10 µM; 310,000 compounds, 0.63% hits; AID 588675, 2011;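 active means plate-corrected calcium response at least 3 library SD above typical, normal starting fluorescence, not activating the receptor alone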;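 further: compound read alongside a low EC10 to EC30 dose of BAM8-22 agonist; peak minus trough fluorescence over baseline measured at the second addition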
# MrgX1 antag – antagonists of human MrgX1 receptor, primary screen, HEK293 cells, Fluo-4 calcium flux | 310,000 compounds, 1.3% hits | AID 588676, 2011 | BAM8-22 antagonism; hits give low values | Mas-related G-protein coupled receptor member X1 (Homo sapiens), Q96LB2 | B-score at 10 µM;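 active means calcium-response B-score plate-corrected more than 3 library SD below zero, starting fluorescence within 5 deviations, no agonist response on first addition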;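 further: peak minus trough fluorescence over baseline after final BAM8-22 challenge near maximal dose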
# RGS4 act – RGS4 potentiators or activators, primary screen, cell-based, HEK293 M3R inducible RGS4, calcium flux; AID 463111, 2010; 310,000 compounds, 0.92% hits; carbachol calcium flux Fluo4; hits give low values; B-score at 10 µM;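 active means B-score of the integrated calcium signal more than 4 SD below the library mean, with starting fluorescence not abnormally high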;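 further: negative B-score means reduced calcium response which marks RGS4 activation or potentiation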
#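 Material: Inducible-RGS4 HEK293 cells carrying M3 receptor; also added: carbachol at ECmax as muscarinic agonist stimulus; incubation: compound preincubation 20 min at room temperature before agonist; signal: Fluo4-AM (2 µM) calcium-flux fluorescence, kinetic read; measure: integrated calcium ratio converted to B score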
# MrgX1 ag reconf – MrgX1 receptor agonists, duplicate retest, confirmation, HEK293 cells, Fluo-4 calcium flux. shares compounds with MrgX1 agonist. Fluo-4 calcium fluorescence, FDSS. activation, % at 10 µM. 600 compounds, 78% hits. AID 602412, 2012;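 active means calcium signal rise, corrected for plate position, at least 3 library SD high, with starting brightness within 5 such deviations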
# HEK293 Ca flux – nonspecific calcium signal in parental HEK293, confirmation, counter-screen for MrgX1 antagonist project, parental HEK293 cells, Fluo-4 calcium flux. shares compounds with MrgX1 antag. Fluo-4 calcium fluorescence, FDSS. fluorescence ratio F(max-min)/F0 at 10 µM. 4,000 compounds, 2% hits. AID 624111, 2012;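 active means duplicate-averaged calcium fluorescence ratio at least three times the standard deviation of buffer wells, a nonspecific response in parental cells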
# HEK293 Ca counter – calcium response in parental HEK293 cells, primary screen, counter-screen for MrgX1 allosteric activator project, cell-based, Fluo-4 calcium flux, duplicate | shares compounds with MrgX1 antag | Fluo-4 fluorescence ratio; hits give high values | fluorescence ratio F(max-min)/F0 at 10 µM | 4,000 compounds, 0.4% hits;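 active means calcium fluorescence ratio, averaged over duplicates, at least 3 SD of the buffer-well ratio, meaning a nonspecific response in receptor-free cells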;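 further: untransfected parental HEK293 lacking MrgX1 used as counterscreen for MrgX1 allosteric activators; fluorescence change taken during the second addition on a kinetic imager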
# HEK293 Ca cntr2 – calcium response in parental HEK293 cells, primary screen, counter-screen for MrgX1 agonist project, cell-based, Fluo-4 calcium flux, duplicate, agonist mode; shares compounds with MrgX1 antag; Fluo-4 calcium fluorescence (FDSS); hits give high values; fluorescence ratio F(max-min)/F0 at 10 µM; 4,000 compounds, 8.7% hits; AID 624115, 2012;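 active means calcium fluorescence ratio at least three times the spread of buffer wells, meaning a non-specific response in parental cells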
# Numbers without * were called inactive; i = inactive; · = no result given. Most compounds without a hit are left out; they make up all but 3.5% or so of the library.
SMILES,RGS4 block,MrgX1 agonist,MrgX1 allo act,MrgX1 antag,RGS4 act,MrgX1 ag reconf,HEK293 Ca flux,HEK293 Ca counter,HEK293 Ca cntr2
COc1ccc2c(c1OC)C(=O)N(c1cccc(NC(C)=O)c1)C2,i,27*,i,i,i,119%*,i,i,i
Cc1[nH]nc(-c2ccc(O)cc2O)c1Oc1ccccc1,i,28*,i,i,i,179%*,i,i,i
O=c1[nH]c(=O)n(Cc2ccccc2)c2c1C(C(F)(F)F)(C(F)(F)F)N=C(c1ccco1)N2,i,41*,i,i,i,223%*,i,i,58*
Cn1c2ccccc2c(=O)c2c(=O)n(C3CCCCC3)c(-c3cccs3)nc21,i,110*,i,i,i,596%*,i,i,98*
N#CC1=C(N)Oc2cc(O)ccc2C1c1cccs1 (centres undefined),i,29*,i,i,i,i,i,i,i
CC(C)CSC1=NSC2=NC(=O)/C(=C\c3cccs3)C(=N)N12,i,i,i,i,i,·,·,·,·
CCC(C)Sc1nnc(NS(=O)(=O)Cc2ccccc2)s1 (centres undefined),i,i,i,i,i,·,·,·,·
Cc1ccc(Nc2nnc(-c3ccncc3)s2)c(Br)c1,i,49*,i,i,i,i,i,i,i
O=C(Nc1ccc(S(=O)(=O)N2CCCCC2)cc1)C1CC(=O)N(c2ccc(Cl)cc2)C1 (centres undefined),i,i,i,i,i,·,·,·,·
Cc1nn(C)c(C)c1CN(Cc1nc(-c2ccc(F)cc2F)oc1C)C1CC1,i,56*,i,i,i,254%*,i,i,49*
COC(=O)C1=C(CSc2nc3c(cc2C#N)CN(C)CC3)OC(N)=C(C#N)C1c1ccccc1F (centres undefined),i,42*,i,i,i,265%*,i,i,57*
Nc1nc(-c2ccc3c(c2)CCO3)cs1,i,38*,i,i,i,175%*,i,i,i
CCC1S/C(=N/N=C/c2ccco2)N(Cc2ccc(F)cc2)C1=O (centres undefined),i,i,i,i,i,·,·,·,·
O=C(CN1C(=O)CSc2ccccc21)N/N=C/c1ccco1,i,i,i,i,i,·,·,·,·
COc1ccc(C(=O)NCc2nnc(SCC(=O)NCc3ccco3)o2)cc1,i,i,i,i,i,·,·,·,·
Cc1ccc(Sc2cc(C)nc(-c3ccccn3)n2)cc1,i,31*,i,i,i,210%*,i,i,i
CCOc1ccc(N=C2NC(=O)S/C2=C\c2ccc(N(C)C)cc2)cc1,i,27*,i,i,i,261%*,0.25*,i,59*
ClCc1nc2ccccc2c2ccccc12,i,44*,i,i,i,88%*,i,i,i
COc1ccc([N+](=O)[O-])cc1N(CC(=O)NC1CCCCC1)S(C)(=O)=O,i,i,i,i,i,·,·,·,·
CC(C)Cn1c(-c2ccncc2)n[nH]c1=S,i,i,i,i,i,·,·,·,·
